Experimental data taken from ChEMBL document CHEMBL3616436, “Synthesis, cytotoxicity and antimicrobial activity of thiourea derivatives incorporating 3-(trifluoromethyl)phenyl moiety” (Eur J Med Chem, 2015).
In brackets after ≈: the same amount, converted by molar mass.

Key:
[1] = tested on: Staphylococcus epidermidis; experiment: Inhibition of biofilm formation in Staphylococcus epidermidis 151/04 after 24 hrs using MTT staining by spectrophotometer analysis; format: functional, organism-based; settings: 151/04, 24 h
[2] = tested on: Staphylococcus epidermidis; experiment: Inhibition of biofilm formation in Staphylococcus epidermidis […]/[…] at 8 ug/ml after 24 hrs using MTT staining by spectrophotometer analysis; format: functional; settings: 16/04, 24 h
[3] = tested on: Staphylococcus epidermidis; experiment: Inhibition of biofilm formation in Staphylococcus epidermidis 23/04 at 8 ug/ml after 24 hrs using MTT staining by spectrophotometer analysis; format: functional; settings: 23/04, 24 h
[4] = tested on: Staphylococcus epidermidis; experiment: Inhibition of biofilm formation in Staphylococcus epidermidis 31/04 at 8 ug/ml after 24 hrs using MTT staining by spectrophotometer analysis; format: functional; settings: 31/04, 24 h
In short: (§1)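 Methicillin-resistant hospital isolates or ATCC strains of S. epidermidis were grown overnight in tryptone soy broth with 0.5% glucose. Inoculum of 10^7 CFU/mL was mixed 1:1 with compound in TSB-glucose and incubated 24 h at 37 °C. Non-adherent cells were washed off with PBS, and wells were stained with MTT (0.5% in PBS) for 2 h at 37 °C. Stain was solubilized in DMSO/glycine buffer and read at A554. Inhibition is relative to drug-free control; quadruplicates.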

[5] = tested on: Staphylococcus epidermidis; experiment: Inhibition of biofilm formation in Staphylococcus epidermidis ATCC 12228 at 8 ug/ml after 24 hrs using MTT staining by spectrophotometer analysis; format: functional; settings: ATCC 12228, 24 h; in short: as §1
[6] = tested on: Staphylococcus epidermidis; experiment: Inhibition of biofilm formation in Staphylococcus epidermidis ATCC 35984 at 8 ug/ml after 24 hrs using MTT staining by spectrophotometer analysis; format: functional; settings: ATCC 35984, 24 h; in short: as §1

SMILES | IC50 [1] | inhibition at 8 µg/mL [2] | inhibition at 8 µg/mL [3] | inhibition at 8 µg/mL [4] | inhibition at 8 µg/mL [5] | inhibition at 8 µg/mL [6]
FC(F)(F)c1cccc(NC(=S)Nc2cccc(Br)c2)c1 | 2.34 µg/mL (≈ 6.24 µM) | 70% | 70% | 70% |  | 
Fc1ccc(NC(=S)Nc2cccc(C(F)(F)F)c2)cc1Cl |  | 40% | 40% | 40% | 40% | 40%
O=C(O)c1cn(C2CC2)c2cc(N3CCNCC3)c(F)cc2c1=O [CIPROFLOXACIN] | 13.1 µg/mL (≈ 39.5 µM) |  |  |  |  | 
